The values below come from article PMC4792293 (RSC advances, 2015).

Like-named read-outs stand apart in the source and are kept apart here.

In test [1] the target is T1, α-glucosidase (Saccharomyces cerevisiae, UniProt P53341). Kind of test: Circular dichroism. In kind it is binding. Particulars: α-glucosidase 2 μM; for β-Turns %: control 14.3; for β-Fold %: control 21.9; for Unordered %: control 26.9; for α-Helix %: control 36.3. An outline of the steps: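 Far-UV CD spectra (190–240 nm) at 25 °C. Yeast α-glucosidase at 2 μM was co-incubated with test compound at 0–80 μM for 20 min at 37 °C in 0.1 M sodium phosphate, pH 6.8, in a 1.0 mm path-length cell. Spectra were blank-subtracted against buffer, noise-reduced and smoothed. Secondary-structure fractions were estimated with the DichroWeb server.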
(In general: CD spectra are sensitive to the conformation of chiral molecules.)

Test [2] concerns the target T1, α-glucosidase. The test can be described thus: Isothermal titration calorimetry. In kind it is binding. Particulars: for ITC titration peaks: ligand concentrations 1 – 4 mM; for binding constants (Ka) / ΔG / Ka / ΔH / ΔS / N [GCGs/α-glucosidase] (ligand:enzyme ratio): ITC. An outline of the steps:
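Test compound (1–4 mM) was titrated into α-glucosidase (0.026–0.031 mM) in the cell, both in 100 mM phosphate, pH 7.0, and degassed 20 min under vacuum. Titration used 17 injections at 240 s intervals, 25 °C, with stirring at 310 rpm. Blanks were buffer into buffer and compound into buffer. Data were fit by nonlinear regression to a single-site binding model.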
For orientation: In ITC the heat of successive injections is recorded.

The target in test [3] is T2, α-Glucosidase (EC 3.2.1.20) from Saccharomyces cerevisiae (Saccharomyces cerevisiae, UniProt P53341). The test can be described thus: α-glucosidase inhibitory assay. Type of test: biochemical.
Test [4] deals with T2, α-Glucosidase (EC 3.2.1.20) from Saccharomyces cerevisiae. Kind of test: Kinetics of α-glucosidase inhibition. In kind it is biochemical. Particulars: Lineweaver-Burk plots, ligand 2 – 250 μM. An outline of the steps: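 Two inhibitor concentrations within 2–250 μM were tested against p-nitrophenyl-α-D-glucopyranoside at 1–1000 μM in 50 mM phosphate, pH 6.8. Enzyme and inhibitor were pre-incubated for 30 min, at room temperature per the methods but at 37 °C per the figure legend. Substrate was then added, reacted 60 s at room temperature and read at 405 nm. Inhibition type was assigned from double-reciprocal plots.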

Test [5] concerns α-glucosidase. Particulars: cited from earlier work.
Where [6] appears, read: yeast α-glucosidase, pNPG, pH 6.9, 25 °C, mean ± S.D. from three independent experiments.

T2 sequence (P53341 whole entry): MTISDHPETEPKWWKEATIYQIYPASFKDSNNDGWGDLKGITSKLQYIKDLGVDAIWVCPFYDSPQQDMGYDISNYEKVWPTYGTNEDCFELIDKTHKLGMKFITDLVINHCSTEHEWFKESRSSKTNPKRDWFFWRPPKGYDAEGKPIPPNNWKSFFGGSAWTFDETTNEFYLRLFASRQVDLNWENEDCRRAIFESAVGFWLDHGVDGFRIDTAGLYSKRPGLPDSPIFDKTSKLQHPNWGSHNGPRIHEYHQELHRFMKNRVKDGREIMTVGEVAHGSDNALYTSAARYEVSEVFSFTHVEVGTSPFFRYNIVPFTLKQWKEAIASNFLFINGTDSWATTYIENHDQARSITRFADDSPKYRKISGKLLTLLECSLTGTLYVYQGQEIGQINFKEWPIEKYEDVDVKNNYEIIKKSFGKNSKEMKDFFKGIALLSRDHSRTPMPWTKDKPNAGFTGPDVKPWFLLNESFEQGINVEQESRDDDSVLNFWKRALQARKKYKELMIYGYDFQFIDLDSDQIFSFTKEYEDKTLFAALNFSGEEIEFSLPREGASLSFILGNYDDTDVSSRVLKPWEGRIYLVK
T1 sequence (P53341 whole entry): as above

As for `O=C(OC[C@H]1OC[C@H](OC(=O)c2cc(O)c(O)c(O)c2)[C@@H](O)[C@@H]1O)c1cc(O)c(O)c(O)c1` [ginnalin A], at α-glucosidase [1] (ligand 40 μM), the β-Turns % turned out to be 11.5%, the β-Fold % is 22.7%, the Unordered % was found to be 27.8% and the α-Helix % came out at 37.8%. At α-glucosidase [1] (ligand 80 μM), this molecule returned a β-Turns % of 15.8%, a β-Fold % of 22.5%, an Unordered % of 27.7% and a α-Helix % of 33.5%. Further, the ITC titration peaks result at α-glucosidase [2] was “too weak to yield thermodynamic parameters”. Moreover, inhibition in test [3] was half-maximal at 216 ± 3.19 µM (IC50). Further, the Type of inhibition result in test [4] is on record as “noncompetitive”.
At α-glucosidase [1] (ligand 20 μM), maplexin F showed a β-Turns % of 15.6%, a β-Fold % of 24.7%, an Unordered % of 28.4% and a α-Helix % of 30.7%. Further, on α-glucosidase [1] (ligand 40 μM), the β-Turns % is recorded as 16.6%, the β-Fold % was 22.7%, the Unordered % is 28.9% and the α-Helix % is 31.2%. Moreover, on α-glucosidase [2], the “binding constants (Ka)” value worked out at 28500 mol⁻¹ and the ΔG is -6.09 kcal/mol. At α-glucosidase [2] (25 °C, phosphate buffer pH 7.0), the Ka is recorded as 2.85 10^4 mol^−1, the ΔG is -1.46 kcal/mol, the ΔH is -10.26 kJ/mol and the ΔS was determined as 14.06 J mol^−1 K^−1. Further, the “N [GCGs/α-glucosidase] (ligand:enzyme ratio)” value at α-glucosidase [2] (25 °C, phosphate buffer pH 7.0, listed as MF) is 1.01. In test [3] (setting [6]), half-maximal inhibition (IC50) was put at 13.7 ± 0.87 µM. For the same molecule, in test [4], the Type of inhibition entry is “noncompetitive”.
For the molecule `O=C(OC[C@H]1OC[C@H](O)[C@@H](O)[C@@H]1O)c1cc(O)c(O)c(O)c1` [ginnalin B], the ITC titration peaks result at α-glucosidase [2] is given as “too weak to yield thermodynamic parameters”. Further, in test [3], the IC50 – broadly, the concentration at which inhibition is half-maximal – was above 1000 µM.
For `C[C@H]1O[C@H](O[C@H]2[C@H](O)[C@@H](O)[C@@H](O[C@H]3[C@H](O)[C@@H](O)C(O)O[C@@H]3CO)O[C@@H]2CO)[C@H](O)[C@@H](O)[C@@H]1N[C@H]1C=C(CO)[C@@H](O)[C@H](O)[C@H]1O` (stereo partly shown) [acarbose], the Type of inhibition result in the test on α-glucosidase [5] (positive control) is given as “competitive inhibitor”.
`O=C(O[C@H]1CO[C@H](CO)[C@@H](O)[C@@H]1O)c1cc(O)c(O)c(O)c1` [ginnalin C]: the ITC titration peaks entry at α-glucosidase [2] is “too weak to yield thermodynamic parameters”. The IC50 in test [3] is above 1000 µM.
On α-glucosidase [1] (ligand 20 μM), `O=C(OC[C@H]1OC[C@H](OC(=O)c2cc(O)c(O)c(O)c2)[C@@H](OC(=O)c2cc(O)c(O)c(O)c2)[C@@H]1OC(=O)c1cc(O)c(O)c(O)c1)c1cc(O)c(O)c(O)c1` [maplexin J] had a β-Turns % of 20.4%, a β-Fold % of 21.1%, an Unordered % of 26.4% and a α-Helix % of 31.8%. On α-glucosidase [1] (ligand 40 μM), this molecule gave a β-Turns % of 19.1%, a β-Fold % of 24.4%, an Unordered % of 25.3% and a α-Helix % of 30.7%. Further, on α-glucosidase [2], the “binding constants (Ka)” value came out at 42200 mol⁻¹ and the ΔG was -6.31 kcal/mol. For the same molecule, at α-glucosidase [2] (25 °C, phosphate buffer pH 7.0), the Ka is 4.22 10^4 mol^−1, the ΔG is -1.51 kcal/mol, the ΔH is -25.17 kJ/mol and the ΔS turned out to be 63.31 J mol^−1 K^−1. Also, the “N [GCGs/α-glucosidase] (ligand:enzyme ratio)” value on α-glucosidase [2] (25 °C, phosphate buffer pH 7.0, listed as MJ) is recorded as 1.01. Besides, the IC50 in test [3] (setting [6]) turned out to be 4.27 ± 0.13 µM. The “potency relative to maplexins E and F” value in test [3] (α-glucosidase inhibition) is “three times more potent than maplexins E and F”. Moreover, in test [4], the Type of inhibition entry is on record as “noncompetitive”.
For `O=C(OC[C@H]1O[C@@H](OC(=O)c2cc(O)c(O)c(O)c2)[C@H](OC(=O)c2cc(O)c(O)c(O)c2)[C@@H](OC(=O)c2cc(O)c(O)c(O)c2)[C@@H]1OC(=O)c1cc(O)c(O)c(O)c1)c1cc(O)c(O)c(O)c1` [PGG, pentagalloyl glucose], in the test with α-glucosidase [5], the Type of inhibition entry was “noncompetitive α-glucosidase inhibitor”.
